Experimental data reported in ChEMBL document CHEMBL1143800, “Design and synthesis of new pyranoxanthenones bearing a nitro group or an aminosubstituted side chain on the pyran ring. Evaluation of their growth inhibitory activity in breast cancer cells” (Eur J Med Chem, 2007).

Tests used:
MDA-MB-231 [1] = test: Antiproliferative activity against human MDA-MB-231 cells at 1 uM after 72 hrs; type: functional
Summary of the method: (§1)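 MDA-MB-231 cells grown in serum-containing EMEM (10% FBS) were plated at 1 × 10⁴ cells/well. 24 h later they were exposed to a single compound level in fresh serum medium, using DMSO/ethanol stocks diluted into the medium. At 72 h, WST-1 was added for 3 h and formazan read at 450 nm (ref 650). Values are % growth inhibition versus controls, averaged ± SD over three experiments, each in triplicate.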

MDA-MB-231 [2] = test: Antiproliferative activity against human MDA-MB-231 cells at 10 uM after 72 hrs; type: functional; summary of the method: as §1
MDA-MB-231 [3] = test: Antiproliferative activity against human MDA-MB-231 cells at 100 uM after 72 hrs; type: functional; summary of the method: as §1
MDA-MB-231 [4] = test: Antiproliferative activity against human MDA-MB-231 cells after 72 hrs; type: functional, cell-based; details: MDA-MB-231, 72 h
Summary of the method: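 MDA-MB-231 (ER-negative) monolayers in EMEM with 10% FBS, L-glutamine, pyruvate, NEAA, insulin at 37 °C, 5% CO2. Seeded 1 × 10⁴ cells/well with serum and dosed 24 h later with compound at 1–100 (DMSO and/or ethanol stocks diluted into medium). After 72 h, 3 h WST-1 read at 450 nm (ref 650). IC50 = concentration halving OD versus untreated controls. Mean ± SD, three independent experiments.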

MDA-MB-231 [5] = test: Antiproliferative activity against human MDA-MB-231 cells at 30 uM after 72 hrs; type: functional; summary of the method: as §1
MDA-MB-231 [6] = test: Antiproliferative activity against human MDA-MB-231 cells at 3 uM after 72 hrs; type: functional; summary of the method: as §1

SMILES | Activity (MDA-MB-231 [1]) | Activity (MDA-MB-231 [2]) | Activity (MDA-MB-231 [3]) | IC50 (MDA-MB-231 [4]) | Activity (MDA-MB-231 [5]) | Activity (MDA-MB-231 [6])
CCN(CC)CC(=O)NC1Cc2c(cc(OC)c3c(=O)c4ccccc4oc23)OC1(C)C (configuration not stated) | 12% | 15% | 74% | 52 µM | 15% | 12%
COc1cc2c(c3oc4ccccc4c(=O)c13)CC(NC(=O)CN(C)C)C(C)(C)O2 (configuration not stated) | 12% | 15% | 74% | 51 µM | 15% | 12%
CCN(CC)CCNc1cc2c(c3oc4ccccc4c(=O)c13)CC(NC(=O)CN(CC)CC)C(C)(C)O2 (configuration not stated) | – | – | 75% | 68 µM | – | –
CN(C)CCNc1cc2c(c3oc4ccccc4c(=O)c13)CC(NCCN(C)C)C(C)(C)O2 (configuration not stated) | 20% | 20% | – | 46 µM | – | 20%
COc1cc2c(c3oc4ccccc4c(=O)c13)CC(N)C(C)(C)O2 (configuration not stated) | 12% | 15% | 74% | 53 µM | 15% | 12%
CCN(CC)CCNC1Cc2c(cc(OC)c3c(=O)c4ccccc4oc23)OC1(C)C (configuration not stated) | 12% | 15% | 74% | 44 µM | 15% | 12%
CCN(CC)CCNc1cc2c(c3oc4ccccc4c(=O)c13)CC(NCCN(CC)CC)C(C)(C)O2 (configuration not stated) | – | – | 75% | 73 µM | – | –
COc1cc2c(c3oc4ccccc4c(=O)c13)CC(NCCN(C)C)C(C)(C)O2 (configuration not stated) | 12% | 15% | 74% | 57 µM | 15% | 12%
CN(C)CCNc1cc2c(c3oc4ccccc4c(=O)c13)CC([N+](=O)[O-])C(C)(C)O2 (configuration not stated) | 20% | 20% | – | > 100 µM | – | 20%
CN(C)CCNc1cc2c(c3oc4ccccc4c(=O)c13)CC(NC(=O)CN(C)C)C(C)(C)O2 (configuration not stated) | 20% | 20% | – | 50 µM | – | 20%
CCN(CC)CCNc1cc2c(c3oc4ccccc4c(=O)c13)CC(N)C(C)(C)O2 (configuration not stated) | – | – | 75% | 62 µM | – | –
CN(C)CCNc1cc2c(c3oc4ccccc4c(=O)c13)C=C([N+](=O)[O-])C(C)(C)O2 | – | – | – | 21 µM | – | –
CCN(CC)CCNc1cc2c(c3oc4ccccc4c(=O)c13)C=C([N+](=O)[O-])C(C)(C)O2 | – | – | – | > 100 µM | – | –
CCN(CC)CCNc1cc2c(c3oc4ccccc4c(=O)c13)CC([N+](=O)[O-])C(C)(C)O2 (configuration not stated) | – | – | 20% | > 100 µM | 20% | –
CN(C)CCNc1cc2c(c3oc4ccccc4c(=O)c13)CC(N)C(C)(C)O2 (configuration not stated) | 20% | 20% | – | 38 µM | – | 20%
